# Results from different studies.
# Compare with care: the assays were run in different laboratories.
# Organism: Escherichia coli
# Observed: microbial growth
SMILES,method,cells,strain,time,setting,MIC
Cc1ccc(C)n1-c1ccc(-c2nnc(-c3ccccc3[N+](=O)[O-])[nH]2)cc1,broth dilution,,ATCC10536,18 h,,250 µg/mL
Cc1c(CN(C)C(=O)/C=C/c2cnc3c(c2)CC(NC(=O)OC(C)(C)C)C(=O)N3)oc2ccccc12 (centres unmarked),broth dilution,,BAA2340,,clinical isolate,> 32 µg/mL
c1ccc2c(-c3nc4ccccc4[nH]3)c3ccccc3cc2c1,broth dilution,,ATCC25922,,,64 µg/mL
Cc1cc(C(=O)Nc2ccc(C(=O)N[C@@H](CC(N)=O)C(=O)Nc3ccc(C(=O)Nc4ccc(C(=O)Nc5ccc(C(=O)O)cc5)c(O)c4OC(C)C)cc3)cc2)ccc1C#N,,,DSM1116,,,0.5 µg/mL
O=[N+]([O-])c1ccc(-c2nc3cc(F)ccc3[nH]2)o1,broth dilution,,ATTC25922,,,4 µg/mL
O=C(CCCCCCCC[P+](c1ccccc1)(c1ccccc1)c1ccccc1)Nc1ccc(O)c(O)c1.[Br-],broth dilution,,ATCC25922,18 h,,> 32 µg/mL
N=C(N)c1ccc(OCc2cccc(COc3ccc(C(=N)N)cc3)c2)cc1,broth dilution,,ATCC25922,,,200 µg/mL
CCCCCCC/C=C/C(=O)N1C(=O)/C(=C(\O)c2ccc(F)cc2)C(=O)C1CC(C)C (centres unmarked),,K12,K12,,,> 200 µg/mL
O=C(O)c1cn(C2CC2)c2cc(N3CCNCC3)c(F)cc2c1=O,,,,,,1.6 µg/mL
COc1cc(Cc2cnc(N)nc2N)cc(OC)c1OC,broth dilution,,,24 h,,> 32 µg/mL
COc1c(C)c(OCc2ccccc2)c(C)c(O)c1C(=O)/C=C/c1ccccc1,broth dilution,,ATCC25922,,,5000 µg/mL
CC(C)Oc1c(NC(=O)c2ccc(NC(=O)[C@H](CC(N)=O)NC(=O)c3ccc(NC(=O)C(C)Oc4ccccc4)cc3)cc2)ccc(C(=O)Nc2ccc(C(=O)O)cc2)c1O (some centres unmarked),,,DSM1116,,,> 64 µg/mL
Cc1ccc2nc(-c3ccc(Cl)c(Cl)c3)n(Cc3ccccc3)c2c1,broth dilution,,ATCC25922,,,32 µg/mL
O=C(CCCCCC[P+](c1ccccc1)(c1ccccc1)c1ccccc1)Nc1cc(O)c(O)c(O)c1.[Br-],broth dilution,,ATCC25922,18 h,,> 32 µg/mL
Cc1ccc2nc(-c3ccc(Cl)cc3)n(Cc3ccccc3Cl)c2c1,broth dilution,,ATCC25922,,,64 µg/mL
O=C(Nc1ccc(F)c(Cl)c1)c1cc(Cl)ccc1O,broth dilution,,ATCC25922,,,> 64 µg/mL
CC(C)Oc1c(NC(=O)c2ccc(NC(=O)[C@H](CC(N)=O)NC(=O)c3ccc(NC(=O)c4cc(=O)c(O)c[nH]4)cc3)cc2)ccc(C(=O)Nc2ccc(C(=O)O)cc2)c1O,,,DSM1116,,,> 64 µg/mL
CCCC(=O)Oc1c(C)c(O)c(C(=O)/C=C/c2ccccc2)c(OC)c1C,broth dilution,,ATCC25922,,,5000 µg/mL
Cc1ccc(NCc2ccc(Oc3ccccn3)cc2)cc1,,,,,,> 25 µg/mL
NC1CCCCc2c1[nH]c1ccc(Cl)c(Cl)c21 (centres unmarked),broth dilution,,ATCC25922,,,16 µg/mL
CCn1cc(C(=O)O)c(=O)c2cc(F)c(N3CCNCC3)cc21,broth dilution,,ATCC10536,18 h,,≤ 1 µg/mL
Cc1ccc2nc(-c3ccc(F)cc3)n(Cc3ccccc3)c2c1,broth dilution,,ATCC25922,,,128 µg/mL
COc1cc(C(=O)Nc2ccc(C(=O)N[C@@H](CC(N)=O)C(=O)Nc3ccc(C(=O)Nc4ccc(C(=O)Nc5ccc(C(=O)O)cc5)c(O)c4OC(C)C)cc3)cc2)ccc1C#N,,,DSM1116,,,< 0.03 µg/mL
N=C(N)c1ccc(OCCC(CCOc2ccc(C(=N)N)cc2)c2ccccc2)cc1 (centres unmarked),,,BW25113,,,> 200 µg/mL
CC1(C)S[C@@H]2[C@H](NC(=O)[C@H](N)c3ccccc3)C(=O)N2[C@H]1C(=O)O,broth dilution,,ATCC25922,,,8 µg/mL
N=C(N)c1cccc(OCc2ccc(COc3cccc(C(=N)N)c3)cc2)c1,,,BW25113,,,> 200 µg/mL
CN[C@H](CC(C)C)C(=O)N[C@H]1C(=O)N[C@@H](CC(N)=O)C(=O)N[C@H]2C(=O)N[C@H]3C(=O)N[C@H](C(=O)N[C@H](C(=O)O)c4cc(O)cc(O)c4-c4cc3ccc4O)[C@H](O)c3ccc(c(Cl)c3)Oc3cc2cc(c3O[C@@H]2O[C@H](CO)[C@@H](O)[C@H](O)[C@H]2O[C@H]2C[C@](C)(N)[C@H](O)[C@H](C)O2)Oc2ccc(cc2Cl)[C@H]1O,broth dilution,,ATCC25922,18 h,,> 32 µg/mL
N=C(N)c1ccc(OCc2cc(Br)cc(COc3ccc(C(=N)N)cc3)c2)cc1,,,BW25113,,,> 100 µg/mL
Clc1ccccc1NCc1ccc(Oc2ccccn2)cc1,,,,,,> 25 µg/mL
COc1c(C)c(O)c(C)c(O)c1C(=O)/C=C/c1ccccc1,broth dilution,,ATCC25922,,,1250 µg/mL
Cc1ccc(C)n1-c1ccc(-c2nnc(-c3ccc(N(C)C)cc3)[nH]2)cc1,broth dilution,,ATCC10536,18 h,,250 µg/mL
CCCCCCC#Cc1cncc(-c2nnc(SCc3ccc(Cl)cc3)n2C2CC2)c1,,,,,,≥ 20 µg/mL
CC(C)Oc1c(NC(=O)c2ccc(NC(=O)[C@H](CC(N)=O)NC(=O)c3ccc(NC(=O)c4ccc(NC(=O)c5ccc([N+](=O)[O-])cc5)cc4)cc3)cc2)ccc(C(=O)Nc2ccc(C(=O)O)cc2)c1O,,,DSM1116,,,0.5 µg/mL
Cc1ccc2nc(-c3ccc(N(C)C)cc3)[nH]c2c1,broth dilution,,ATCC25922,,,64 µg/mL
Cc1cc(C#N)ccc1C(=O)Nc1ccc(C(=O)N[C@@H](CC(N)=O)C(=O)Nc2ccc(C(=O)Nc3ccc(C(=O)Nc4ccc(C(=O)O)cc4)c(O)c3OC(C)C)cc2)cc1,,,DSM1116,,,0.5 µg/mL
N=C(N)c1ccc(OCc2ccc(Br)cc2COc2ccc(C(=N)N)cc2)cc1,,,BW25113,,,≥ 100 µg/mL
CC(C)Oc1c(NC(=O)c2ccc(NC(=O)[C@H](CC(N)=O)NC(=O)c3ccc(NC(=O)Cc4ccc(C#N)cc4)cc3)cc2)ccc(C(=O)Nc2ccc(C(=O)O)cc2)c1O,,,DSM1116,,,1 µg/mL
CNC(C)C1CCC(N)C(OC2C(N)CC(N)C(OC3OCC(C)(O)C(NC)C3O)C2O)O1 (centres unmarked),broth dilution,,ATCC25922,,,0.5 µg/mL
COc1cccc(-c2nc3ccc(C)cc3[nH]2)c1,broth dilution,,ATCC25922,,,128 µg/mL
N=C(N)c1ccc(OCCCCCCCCOc2ccc(C(=N)N)cc2)cc1,broth dilution,,BW25113,,,> 25 µg/mL
CCOc1ccc(-c2nc3ccccc3n2Cc2ccccc2)cc1,broth dilution,,ATCC25922,,,64 µg/mL
N=C(N)c1ccc(OCc2ccc(-c3ccccc3)cc2COc2ccc(C(=N)N)cc2)cc1,,,BW25113,,,≥ 200 µg/mL
C[C@H](CCC(=O)NCCCNCCCCNCCCN)[C@H]1CCC2=C3CC[C@@H]4C[C@H](O)CC[C@]4(C)[C@H]3C[C@H](O)[C@@]21C,broth dilution,,MG1655,20 h,,64 µg/mL
CCCCCCC/C=C/C(=O)N1C(=O)/C(=C(/C)O)C(=O)C1CCC(=O)O (centres unmarked),,K12,K12,,,> 200 µg/mL
CC1=NN(CNC(=O)c2ccccn2)C(=O)C1=NNn1c(-c2ccccc2)nc2ccccc2c1=O,broth dilution,,,24 h,,52 µM
N=C(N)c1ccc(OCCCCCOc2ccc(C(=N)N)cc2)cc1,broth dilution,,BW25113,,,200 µg/mL
CCCCC(=O)N1C(=O)/C(=C(/C)O)C(=O)C1CC(C)C (centres unmarked),,K12,K12,,,> 200 µg/mL
CC1=NN(CNc2ccccc2[N+](=O)[O-])C(=O)C1=NNn1c(-c2ccccc2)nc2ccccc2c1=O,broth dilution,,,24 h,,50.4 µM
CC(=O)Nc1ncc([N+](=O)[O-])s1,,,,,,< 50 µM
CC(C)Oc1c(NC(=O)c2ccc(NC(=O)[C@H](CC(N)=O)NC(=O)c3ccc(NC(=O)c4ccc(C#N)nc4)cc3)cc2)ccc(C(=O)Nc2ccc(C(=O)O)cc2)c1O,,,DSM1116,,,≤ 0.03 µg/mL
CNc1cccc2cc(C(=O)NCCc3cccc(C(=O)O)c3)c(=O)[nH]c12,broth dilution,,ATCC25922,,,> 64 µg/mL
CCCCCCC/C=C/C(=O)N1C(=O)/C(=C(/C)O)C(=O)C1Cc1ccc(OC(C)(C)C)cc1 (centres unmarked),,K12,K12,,,> 200 µg/mL
Cc1ccc2nc(-c3cccc(O)c3)[nH]c2c1,broth dilution,,ATCC25922,,,64 µg/mL
